Measured values published in ChEMBL document CHEMBL5370536, “Design, synthesis, and biological activity of dual monoamine oxidase A and heat shock protein 90 inhibitors, N-Methylpropargylamine-conjugated 4-isopropylresorcinol for glioblastoma” (Eur J Med Chem, 2023).
Activity calls are given as the source filed them. No cut-off for these calls is given here.

Tests used:
[1] = molecular target: T1, Amine oxidase [flavin-containing] A (Mus musculus, UniProt Q64133); test: Inhibition of MAO A in mouse GL26 cells preincubated for 20 mins followed by 14C-labeled 5-hydroxytryptamine addition and measured after 20 mins by scintillation counter analysis; assay type: cell-based
T1 sequence (Q64133 whole entry): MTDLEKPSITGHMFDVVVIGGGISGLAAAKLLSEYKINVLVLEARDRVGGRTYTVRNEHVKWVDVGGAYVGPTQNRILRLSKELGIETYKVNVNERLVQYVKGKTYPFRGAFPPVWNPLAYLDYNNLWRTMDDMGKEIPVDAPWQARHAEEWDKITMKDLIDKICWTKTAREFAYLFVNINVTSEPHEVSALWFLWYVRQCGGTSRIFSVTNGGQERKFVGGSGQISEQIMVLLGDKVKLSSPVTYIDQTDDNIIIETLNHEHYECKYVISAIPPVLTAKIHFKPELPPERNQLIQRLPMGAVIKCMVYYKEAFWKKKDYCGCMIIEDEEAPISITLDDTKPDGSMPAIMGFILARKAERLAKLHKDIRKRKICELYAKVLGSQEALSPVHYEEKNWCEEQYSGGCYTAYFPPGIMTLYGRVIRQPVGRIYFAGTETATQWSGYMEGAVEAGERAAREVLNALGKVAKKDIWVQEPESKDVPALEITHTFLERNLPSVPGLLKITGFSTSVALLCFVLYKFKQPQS

[2] = molecular target: Heat shock protein HSP 90-alpha (Homo sapiens, UniProt P07900); test: Inhibition of human recombinant HSP90alpha preincubated for 30 mins followed by FITC-GM addition and mesured after 3 hrs by fluorescence polarization assay
[3] = Antiproliferative activity against mouse GL26 cells assessed as inhibition of cell growth measured after 48 hrs by MTT assay; assay type: functional, cell-based; settings: GL26, 48 h
Summary of the method: (§1)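 Cells plated at 5×10³ per well 24 h before compound and grown in DMEM with 10% FBS at 37°C, 5% CO₂. After 48 h exposure, the medium was replaced with 0.5 mg/mL MTT for 3 h. Formazan was dissolved in DMSO and read at 570 nm.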

U-251 [4] = test: Antiproliferative activity against human Temozolomide-resistant U-251 cells assessed as inhibition of cell growth measured after 48 hrs by MTT assay; assay type: functional, cell-based; settings: U-251, 48 h; summary of the method: as §1
GL26 [5] = test: Downregulation of HER2 expression in mouse GL26 cells incubated for 24 hrs by Western blot analysis; assay type: functional, cell-based; settings: dose 0.1-3 µM
GL26 [6] = test: Downregulation of Akt phosphorylation expression at Ser 473 residues in mouse GL26 cells incubated for 24 hrs by Western blot analysis; assay type: functional, cell-based; settings: dose 0.1-3 µM
U-251 [7] = test: Downregulation of HER2 expression in human Temozolomide-resistant U-251 cells incubated for 24 hrs by Western blot analysis; assay type: functional, cell-based; settings: dose 0.1-3 µM
U-251 [8] = test: Downregulation of Akt phosphorylation expression at Ser 473 residues in human Temozolomide-resistant U-251 cells incubated for 24 hrs by Western blot analysis; assay type: functional, cell-based; settings: dose 0.1-3 µM
U-87 MG = test: Antiproliferative activity against human U-87 MG cells assessed as inhibition of cell growth measured after 72 hrs by CCK8 method; assay type: functional, cell-based, U-87MG ATCC
Summary of the method: (§2)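 Cell lines from ATCC or from patient surgical specimens (P1S, P3, P3R), kept in DMEM with 10% FBS and 1% penicillin/streptomycin at 37°C, 5% CO₂. P3R medium also held 50 μM TMZ. Cells were seeded at 2×10³/well 24 h before compound, then exposed 72 h.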

[9] = Antiproliferative activity against human U373 MG cells assessed as inhibition of cell growth measured after 72 hrs by CCK8 method; assay type: functional, cell-based, U-373MG ATCC; summary of the method: as §2
LN-229 = test: Antiproliferative activity against human LN-229 cells assessed as inhibition of cell growth measured after 72 hrs by CCK8 method; assay type: functional, cell-based; settings: LN-229, 72 h; summary of the method: as §2
A 172 = test: Antiproliferative activity against human A-172 cells assessed as inhibition of cell growth measured after 72 hrs by CCK8 method; assay type: functional, cell-based; settings: A 172, 72 h; summary of the method: as §2
T98G = test: Antiproliferative activity against human T98G cells assessed as inhibition of cell growth measured after 72 hrs by CCK8 method; assay type: functional, cell-based; summary of the method: as §2
[10] = Antiproliferative activity against human patient-derived, TMZ-resistant and concurrent chemo-radiotherapy (CCRT)-resistant P1S cell assessed as inhibition of cell growth measured after 72 hrs by CCK8 method; assay type: functional, cell-based; summary of the method: as §2
[11] = Antiproliferative activity against human patient-derived P3 cell assessed as inhibition of cell growth measured after 72 hrs by CCK8 method; assay type: functional, cell-based; summary of the method: as §2
[12] = Antiproliferative activity against human patient-derived TMZ-resistant GBM cells with MGMT negative P3R cell assessed as inhibition of cell growth measured after 72 hrs by CCK8 method; assay type: functional, cell-based; summary of the method: as §2
U-251 [13] = test: Upregulation of HSP70 expression in human Temozolomide-resistant U-251 cells incubated for 24 hrs by Western blot analysis; assay type: functional, cell-based; settings: dose 0.1-3 µM
GL26 [14] = test: Upregulation of HSP70 expression in mouse GL26 cells incubated for 24 hrs by Western blot analysis; assay type: functional, cell-based; settings: dose 0.1-3 µM
GL26 [15] = test: Downregulation of IFN-gamma induced PD-L1 expression in mouse GL26 cells incubated for 24 hrs by flow cytometry analysis; assay type: functional, cell-based
Summary of the method: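 GL26 cells at 3.6 × 10⁵ per well were treated at various concentrations with or without 10 ng/mL IFN-γ for 24 h. Cells were stained with goat anti-PD-L1 for 1 h in PBS/0.05% BSA, then FITC donkey anti-goat for 1 h, and read by flow cytometry. MFI was normalised to the secondary-antibody-only isotype control and expressed as an MFI ratio.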

HCT-116 [16] = test: Downregulation of PD-L1 expression in human HCT-116 cells; assay type: functional, cell-based
Summary of the method: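 HCT116 cells at 3 × 10⁵ per well were treated at various concentrations with or without 20 ng/mL IFN-γ for 48 h. Cells were stained with mouse anti-PD-L1 for 1 h in PBS/0.05% BSA, then FITC goat anti-mouse for 1 h. Surface FITC mean fluorescence intensity was measured by flow cytometry.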

[17] = Antitumor activity against mouse GL26 cells xenografted in C57BL/6J mouse model assessed as tumor growth inhibition at 25 mg/kg, ip administered daily for 3 days followed by every 3 days for 14 days by caliper method relative to control; assay type: functional; settings: GL26, 336 h, time 14 day, read-out: TGI
Summary of the method: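 Male C57BL/6J mice aged 8-9 weeks received 2 × 10⁵ GL26 cells subcutaneously in the lower back. From day 9 after implantation, once tumours were palpable, 25 mg/kg was given i.p. daily for 3 days and then every 3 days over 14 days. Caliper volume was length × width² ÷ 2. TGI% was taken relative to the mean tumour size of the vehicle group.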

[18] = Toxicity in C57BL/6J mouse assessed as change in body weight at 25 mg/kg, ip measured after 3 days; assay type: organism-based; settings: in vivo, 72 h, time 3 day
Summary of the method: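 Male C57BL/6J mice, 8-9 weeks old, given 2 × 10⁵ GL26 cells subcutaneously in the lower back. From day 9, when tumor was visible, dosing was i.p. for 14 days with vehicle, clorgyline 10 mg/kg daily, or test compounds 25 mg/kg daily for the first 3 days then every 3 days. Tumor was measured by caliper, volume = length × width² ÷ 2, and TGI% was taken against the vehicle-group mean. Body weight was tracked.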

SF-268 = test: Growth inhibition of human SF-268 cells incubated for 48 hrs by SRB assay; assay type: functional
Summary of the method: (§3)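 NCI-60 panel screen: cells seeded at 5000 to 40000 per well according to doubling time, 24 h before drug addition at various concentrations. A time-zero plate was TCA-fixed at drug addition. After 48 h drug exposure, growth was read by sulforhodamine B staining. Percent growth = [(Ti − Tz)/(C − Tz)] × 100, and GI50 is the concentration at which this equals 50.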

SF-295 = test: Growth inhibition of human SF-295 cells incubated for 48 hrs by SRB assay; assay type: functional; summary of the method: as §3
SF-539 = test: Growth inhibition of human SF-539 cells incubated for 48 hrs by SRB assay; assay type: functional; summary of the method: as §3
SNB-19 = test: Growth inhibition of human SNB-19 cells incubated for 48 hrs by SRB assay; assay type: functional; summary of the method: as §3
SNB-75 = test: Growth inhibition of human SNB-75 cells incubated for 48 hrs by SRB assay; assay type: functional; summary of the method: as §3
U-251 [19] = test: Growth inhibition of human U-251 cells incubated for 48 hrs by SRB assay; assay type: functional; summary of the method: as §3
HL-60 = test: Growth inhibition of human HL-60 cells incubated for 48 hrs by SRB assay; assay type: functional; summary of the method: as §3
K562 = test: Growth inhibition of human K562 cells incubated for 48 hrs by SRB assay; assay type: functional; summary of the method: as §3
RPMI-8226 = test: Growth inhibition of human RPMI-8226 cells incubated for 48 hrs by SRB assay; assay type: functional; summary of the method: as §3
A549 = test: Growth inhibition of human A549 cells incubated for 48 hrs by SRB assay; assay type: functional; summary of the method: as §3
NCI-H460 = test: Growth inhibition of human NCI-H460 cells incubated for 48 hrs by SRB assay; assay type: functional; summary of the method: as §3
NCI-H522 = test: Growth inhibition of human NCI-H522 cells incubated for 48 hrs by SRB assay; assay type: functional; summary of the method: as §3
HCT-116 [20] = test: Growth inhibition of human HCT-116 cells incubated for 48 hrs by SRB assay; assay type: functional; summary of the method: as §3

SMILES: C#CCN(C)CCCOc1cc(NC(=O)c2cc(C(C)C)c(O)cc2O)ccc1Cl
- IC50 [1]: 2360 nM

SMILES: C#CCN(C)CCCOc1cccc(N(C)C(=O)c2cc(C(C)C)c(O)cc2O)c1Cl
- IC50 [1]: > 10000 nM

SMILES: C#CCN(C)CCCOc1ccc(N(CCC)C(=O)c2cc(C(C)C)c(O)cc2O)cc1Cl
- IC50 [1]: 3860 nM
- IC50 [2]: 170 nM
- IC50 [3]: 8420 nM
- IC50 (U-251 [4]): > 10000 nM

SMILES: C#CCN(C)CCCOc1cccc(N(CC)C(=O)c2cc(C(C)C)c(O)cc2O)c1Cl
- IC50 [1]: 2270 nM

SMILES: CC(C)c1cc(-c2n[nH]c(=O)n2-c2ccc3c(ccn3C)c2)c(O)cc1O [GANETESPIB]
- IC50 [1]: > 10000 nM
- IC50 (U-251 [4]): > 10000 nM
- Activity (GL26 [5]): Dose-Dependent Effect
- Activity (GL26 [6]): Dose-Dependent Effect
- Activity (U-251 [7]): Dose-Dependent Effect
- Activity (U-251 [8]): Dose-Dependent Effect

SMILES: C#CCN(C)CCCOc1ccc(N(C)C(=O)c2cc(C(C)C)c(O)cc2O)cc1Cl
- IC50 [1]: 1770 nM
- IC50 [2]: 19 nM
- IC50 [3]: 730 nM
- IC50 (U-251 [4]): 840 nM
- IC50 (U-87 MG): 350 nM
- IC50 [9]: 1460 nM
- IC50 (LN-229): 400 nM
- IC50 (A 172): 3310 nM
- IC50 (T98G): 460 nM
- IC50 [10]: 860 nM
- IC50 [11]: 2730 nM
- IC50 [12]: 2530 nM
- Activity (GL26 [5]): Dose-Dependent Effect
- Activity (GL26 [6]): Dose-Dependent Effect
- Activity (U-251 [7]): Dose-Dependent Effect
- Activity (U-251 [8]): Dose-Dependent Effect
- Activity (U-251 [13]): Dose-Dependent Effect
- Activity (GL26 [14]): Dose-Dependent Effect
- Activity (GL26 [15]): Dose-Dependent Effect
- Activity (HCT-116 [16]): Active
- inhibition in vivo at 25 mg/kg [17]: 63.2%
- Activity [18]: Toxic
- GI50 (SF-268): 520 nM
- GI50 (SF-295): 290 nM
- GI50 (SF-539): 320 nM
- GI50 (SNB-19): 440 nM
- GI50 (SNB-75): 420 nM
- GI50 (U-251 [19]): 320 nM
- GI50 (HL-60): 40 nM
- GI50 (K562): 70 nM
- GI50 (RPMI-8226): 380 nM
- GI50 (A549): 190 nM
- GI50 (NCI-H460): 40 nM
- GI50 (NCI-H522): 80 nM
- GI50 (HCT-116 [20]): 80 nM
